# Sampled rows, rich in hits. Any-hit rate of the full collection: about 2.3%.
# EWS-Fli block: EWS/Fli transcriptional activity inhibition | A673 NR0B1-luciferase reporter, viability-normalised | 350,000 compounds, 0.67% hits | inhibition, % at 12.6 µM;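 active = mean inhibition of at least 50% after viability correction, with every replicate also passing that limit; inconclusive = mean reaches 50% but only one of two replicates passes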;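 also: firefly luciferase signal divided by Alamar Blue viability fluorescence both relative to DMSO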
# F508del corr: correctors of CFTR F508del function in bronchial epithelial cells | 350,000 compounds, 0.36% hits | activity (quench increase), % at 7.58 µM | AID 720511 | CFBE cells, YFP halide quenching; stimulated with forskolin plus potentiator P3; % fluorescence drop versus neutral controls;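 active = mean added fluorescence quench of at least 8% versus neutral control, with both replicates also reaching 8%; inconclusive = only one of the mean or replicate conditions met; inactive = mean below 8% and not both replicates reaching 8%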;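 also: cells transiently co-express mutant CFTR-F508del with the halide-sensitive YFP; corrector assay measuring rescue of mutant channel to the surface after 24 h compound exposure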
# FN deposition inh: fibronectin deposition inhibition. AH1F fibroblasts, Alexa488-fibronectin deposition fluorescence, overnight. inhibition, % at 12.6 µM. 350,000 compounds, 0.086% hits. AID 743247;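 active = mean inhibition across replicates of 30% or more, regardless of how many single replicates reach that level; inconclusive = mean under 30% yet at least half of replicates reach 30%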;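 also: positive control wells lacked labelled fibronectin entirely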
#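 Material: AH1F fibroblasts assembling fluorescent fibronectin matrix; amount: 10000 AH1F cells/well; medium: DMEM, 2% serum; reagent: Alexa488-fibronectin, 24 nM final in well; dosing: single compound dose, delivered by pin transfer; incubation: 1 h adhesion, overnight exposure; detection: fluorescence after three HBSS washes, excitation 485 nm, emission 525 nm; measure: fibronectin deposition inhibition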
# HIV Env fusion: blocks HIV Env-driven cell-cell fusion; HeLa-JRFL Env/CEM21 cell fusion, luciferase; inhibition, % at 12.3 µM; 360,000 compounds, 1.1% hits; AID 651610;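 active = mean replicate inhibition score of at least 50 and every replicate individually at or above 50; inconclusive = only one of the two criteria met; inactive = mean below 50 and not all replicates reaching 50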;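 also: 0% = plate neutral controls and 100% = maraviroc near 300 nM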
# PAX8 reporter: inhibitors of PAX8 transcriptional activity in RMG-I cells. RMG-I TPO-luciferase reporter, SteadyGlo, 24 h. inhibition, % at 12.6 µM. 360,000 compounds, 1.2% hits;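 active = mean replicate inhibition at least 60% with every replicate also reaching 60%; inconclusive = only one of the two criteria is met; inactive = mean below 60% and not all replicates reaching 60%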;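 also: luciferase light reporting Pax8 driven TPO promoter activity; plate controls were median of neutral control wells for no effect and mitoxantrone controls for full effect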
# PGC1a acetyl inh: lowers PGC1a acetylation signal in U2OS cells; inhibition, % at 15.6 µM; AlphaScreen anti-acetyl-lysine; with virally co-expressed GCN5 acetyltransferase; 350,000 compounds, 0.17% hits; AID 651687;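 active = every replicate shows inhibition of at least 40%; inconclusive = mean inhibition at least 40% but some replicate below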;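 also: 0% = neutral control wells and 100% = positive control wells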
# Starred values were filed as active, the others as inactive; i = inactive; ? = inconclusive; . = not tested or not shown; [ ] = dose if it differs, or a comment.
SMILES,EWS-Fli block,F508del corr,FN deposition inh,HIV Env fusion,PAX8 reporter,PGC1a acetyl inh
O=C(NC[C@@H]1CC[C@@H]2[C@@H](CN2S(=O)(=O)c2ccccc2)O1)NC1CCCCC1,5,0,.,.,.,-5
O=C1C=C(NCCc2cc(Br)c(O)c(Br)c2)C(=O)c2ncccc21,19,16*,7,-2,101*,.
O=C(Nc1cccc(O)c1)C(=O)Nc1ccccn1,8,-2,0,.,67*,.
Cc1ccccc1Cc1c(C)nc2c(C(=O)N3CCN(Cc4ccc5c(c4)OCO5)CC3)cnn2c1C,.,.,.,60*,.,15
C[C@@H]1CN([C@@H](C)CO)C(=O)Cc2cc(N(C)C)ccc2O[C@H]1CN(C)Cc1ccc(Cl)c(Cl)c1,-1,0,1,17[16.7 µM],71*,0
CCNC(=O)C[C@@H]1CC[C@@H]2[C@H](COC[C@@H](O)CN2C(=O)c2cc(Cl)cc(Cl)c2)O1,.,0,-4,.,.,5
C[C@@H]1CN([C@@H](C)CO)C(=O)Cc2cc(NC(=O)CCCCCC(=O)Nc3ccccc3N)ccc2O[C@@H]1CN(C)CC1CC1,7,-1,.,.,-18,-4
CC(C)(C)c1ccc(-n2ncc3c2CCCC3NC(=O)CN2CCCC2=O)cc1 (stereo unspecified),.,-2,-4,68*,32,.
CNC[C@H]1OCCCC[C@@H](C)Oc2ccc(NC(=O)Nc3ccc4c(c3)OCO4)cc2C(=O)N([C@H](C)CO)C[C@@H]1C,-6,5,.,0[16.7 µM],-12,6
CC(C)NC(=O)N[C@@H]1C=C[C@H](CC(=O)NCCN2CCCC2)O[C@@H]1CO,-14,0,5,-2[16.7 µM],-16,2
O=C1CC(c2ccc(F)cc2)CC2=C1C=Nc1ccccc1N2 (stereo unspecified),2,4,.,8,21,-11
c1ccc(N(c2ccccc2)c2nc(-n3ccnc3)nc(-n3ccnc3)n2)cc1,.,.,.,.,.,-18
COc1cc(C(=O)NN=C2c3ccccc3-c3ccccc32)cc(OC)c1OC,59*,0,-7,-43,14,.
N#CC(C#N)=C(Nc1ccc(F)cc1)SCc1cccc(F)c1,.,.,5,61*,77*,.
CCNS(=O)(=O)c1ccc(CCC(=O)N2CCN(Cc3ccccc3)CC2)cc1,12,2,-2,-5,3,-19
CN1CCN(c2ccc(NC(=O)c3ccc([N+](=O)[O-])o3)cc2Cl)CC1,30,0,8,i,82*,.
C[C@@H]1CCCCO[C@H](CN(C)Cc2ccc(C(=O)Nc3ccccc3N)cc2)[C@@H](C)CN([C@H](C)CO)C(=O)c2cc(NS(=O)(=O)c3ccccc3)ccc2O1,-4,4,-7,.,22,5
Cc1ccccc1OCCc1c(C)[nH]c(=S)[nH]c1=O,55*,4,9,-31,39,.
Cc1nn(C)cc1NC(=O)C[C@@H]1CC[C@H]2[C@H](COc3ccc(NC(=O)NC(C)C)cc3C(=O)N2C)O1,-2,-3,7,18[16.7 µM],4,9
CC(C)C[C@H]1CNC(=S)N1C[C@H]1CCCN1C[C@H](Cc1ccc(O)cc1)N1C[C@H](Cc2ccc(O)cc2)N(CC2CCCCCC2)C1=S,22,2,7,2,73*,-15
C[C@H](CO)N1C[C@H](C)[C@@H](CN(C)Cc2ccc(Cl)c(Cl)c2)Oc2ccc(N(C)C)cc2CC1=O,-1,-3,-19,42[16.7 µM],75*,0
CN1c2ccc(Br)cc2[C@H]2[C@H](CCN2S(=O)(=O)c2ccccc2F)[C@H]1CO,7,4,7,.,14,-2
O=C(C[C@H]1CC[C@H](NC(=O)c2ccccc2)[C@@H](CO)O1)Nc1ccc(-c2ccccc2)cc1,-19,2,-29,4[16.7 µM],5,5
C[C@@H]1CN([C@H](C)CO)S(=O)(=O)c2ccc(Br)cc2O[C@H]1CN(C)S(=O)(=O)c1ccc(F)cc1,-14,.,4,20[16.7 µM],-12,-4
Cn1cc(/C=C/C(=O)c2ccccc2)c2ccccc21,41,2,-2,-171,-57,.
SMILES,EWS-Fli block,F508del corr,FN deposition inh,HIV Env fusion,PAX8 reporter,PGC1a acetyl inh
CCCNC(=O)N1CC2(C1)[C@@H](c1ccccc1)[C@@H](CO)N2CC1CC1,1,2,-5,.,.,.
CC(C)(C)NC(=O)COC(=O)c1snc(C(=O)NC2CCCCC2)c1N,.,.,-14,101*,-14,11
Cc1cccc(N(Cc2ccccc2)C(=O)CCl)c1,52*,-9,.,25,123*,-4
C[C@@H]1CN([C@H](C)CO)C(=O)c2cc(NC(=O)Cc3ccccc3)ccc2O[C@@H](C)CCCCO[C@@H]1CN(C)Cc1ccccc1,13,0,-5,-9[16.7 µM],25,-16
CCN(CC)c1ccc(C(=C2C=CC(=[N+](CC)CC)C=C2)c2ccc(N(CC)CC)cc2)cc1,34,-6,60*,62*,113*,83*
C[C@@H]1CN([C@@H](C)CO)C(=O)Cc2cc(NC(=O)Nc3ccc(C(F)(F)F)cc3)ccc2O[C@H]1CN(C)Cc1ccc(Cl)c(Cl)c1,67*,6,-11,25[16.7 µM],104*,-6
C[C@H]1CCCCO[C@H](CN(C)Cc2ccc(C(F)(F)F)cc2)[C@@H](C)CN([C@@H](C)CO)C(=O)c2cc(NC(=O)Cc3ccccc3)ccc2O1,14,5,-16,?,76*,21
Cc1onc(C(=O)N2CCN(C(c3ccccc3)c3ccccc3)CC2)c1[N+](=O)[O-],27,-2,27,-2,97*,.
Cc1noc(C)c1S(=O)(=O)N(C)C[C@H]1OCCCC[C@@H](C)Oc2ccc(NC(=O)Nc3ccccc3)cc2C(=O)N([C@@H](C)CO)C[C@@H]1C,6,-1,1,-54[16.7 µM],18,-9
CO[C@@H](C(=O)N(C)C[C@@H]1OCc2ccccc2-c2c(n(C)c3ccccc23)C(=O)N([C@@H](C)CO)C[C@H]1C)c1ccccc1,.,.,3,.,.,.
CN(C)CCn1c(=O)n(-c2cccc(Cl)c2)c(=O)c2c3c(sc21)CCCCC3,-1,2,-1,130*,19,-22
C[C@@H]1CN([C@@H](C)CO)C(=O)Cc2cc(NS(=O)(=O)c3cn(C)cn3)ccc2O[C@@H]1CN(C)C(=O)Nc1ccc(F)cc1,-4,-2,-11,-15[16.7 µM],.,-9
Cc1cc(Cl)ccc1OCC(=O)NCCOc1nc(N2CCOCC2)nc(N2CCOCC2)n1,.,.,29,94*,23,-20
O=C(C[C@@H]1C[C@H]2c3cc(NC(=O)C4CCOCC4)ccc3O[C@H]2[C@H](CO)O1)NCCc1ccccc1,1,-1,6,.,5,-7
C[C@@H]1CCCCO[C@H](CN(C)C(=O)Nc2cccc3ccccc23)[C@H](C)CN([C@@H](C)CO)C(=O)c2cc(NS(=O)(=O)c3ccc(Cl)cc3)ccc2O1,13,-1,6,-11[16.7 µM],76*,-12
O=C(C[C@H]1CC[C@@H](NC(=O)c2cccc(F)c2)[C@@H](CO)O1)NCc1ccc(Oc2ccccc2)cc1,23,1,.,71*[16.7 µM],45,3
Oc1ccc(C[C@@H](CN2CCC[C@@H]2CN2C(=S)NC[C@@H]2Cc2ccccc2)N2C[C@H](Cc3ccccc3)N(CCc3ccccc3)C2=S)cc1,16,0,-2,21,20,-7
O=C(Cc1ccc(F)cc1)Nc1cccc(S(=O)(=O)N2CCCC2)c1,14,0,-7,63*,-5,.
O=S1(=O)CCN(c2ccccc2CC(c2c[nH]c3ccccc23)c2c[nH]c3ccccc23)CC1,7,1,4,85*,20,6
COc1ccc2c(=O)c3c(=O)n(Cc4ccco4)c(-c4ccc(C)cc4)nc3oc2c1,.,.,.,-111,.,6
